In brackets after ≈: the same amount, converted by molar mass.
Key:
[1] = Permeability across apical to basolateral side in human Caco2 cells; type: ADME, cell-based; conditions: Caco-2, read-out: permeability
Method in brief: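 Caco-2 monolayer permeability run with apical compartment at pH 6.0 and basolateral compartment at pH 7.4; reported in 10^-6 cm/s.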

Hepatitis C virus [2] = experiment: Antiviral activity against HCV genotype 1b infected in human HuH7 cells assessed as inhibition of viral RNA replication after 72 hrs by luciferase reporter gene assay; type: functional, organism-based, Hepacivirus hominis; conditions: Huh-7, 72 h
Method in brief: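 HCV genotype 1b subgenomic luciferase reporter replicon cells. EC50 taken from inhibition of replicon RNA replication, luciferase read-out, n ≥ 2; method as described in earlier work.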

[3] = Lipophilicity, log D of the compound at pH 7.4; type: physicochemical; conditions: buffer
[4] = Solubility of the compound in form of lyophilized, amorphous solid at pH 6.8 after 24 hrs by shake flask method; type: physicochemical; conditions: buffer
Method in brief: (§1)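 Lyophilized amorphous solids tested by 24 h shaking flask method; solubility given in µg/ml at pH 2 and at pH 6.8.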

[5] = Solubility of the compound in form of lyophilized, amorphous solid at pH 2 after 24 hrs by shake flask method; type: physicochemical; conditions: buffer; method in brief: as §1
Hepatitis C virus [6] = experiment: Antiviral activity against HCV genotype 1b expressing HCV genotype 4a NS5B infected in human HuH7-J cells assessed as inhibition of viral RNA replication after 72 hrs by poliovirus internal ribosomal entry site incorporating luciferase reporter gene assay; type: functional, organism-based, Hepacivirus hominis; conditions: Huh-7, 72 h
Method in brief: (§2)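 Surrogate assay using chimeric gt1b subgenomic replicons that carry the NS5B polymerase gene from gt2b, 3a, 4a or 5a. Luciferase reporter sits downstream of the poliovirus IRES. EC50 is derived from inhibition of replication read by luciferase.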

Hepatitis C virus [7] = experiment: Antiviral activity against HCV genotype 1b infected in human HuH7-J cells assessed as inhibition of viral RNA replication after 72 hrs by poliovirus internal ribosomal entry site incorporating luciferase reporter gene assay; type: functional, organism-based, Hepacivirus hominis; conditions: Huh-7, 72 h
Method in brief: (§3)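 Subgenomic HCV replicons (gt1a or gt1b) carrying a luciferase reporter, with the poliovirus IRES placed upstream of luciferase. EC50 is derived from inhibition of HCV RNA replication read by luciferase signal.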

Hepatitis C virus [8] = experiment: Antiviral activity against HCV genotype 1a infected in human HuH7-J cells assessed as inhibition of viral RNA replication after 72 hrs by poliovirus internal ribosomal entry site incorporating luciferase reporter gene assay; type: functional, organism-based, Hepacivirus hominis; conditions: subtype 1a, Huh-7, 72 h; method in brief: as §3
Hepatitis C virus [9] = experiment: Antiviral activity against HCV genotype 1b expressing HCV genotype 5a NS5B infected in human HuH7-J cells assessed as inhibition of viral RNA replication after 72 hrs by poliovirus internal ribosomal entry site incorporating luciferase reporter gene assay; type: functional, organism-based, Hepacivirus hominis; conditions: Huh-7, 72 h; method in brief: as §2
Hepatitis C virus [10] = experiment: Antiviral activity against HCV genotype 1b expressing HCV genotype 2b NS5B infected in human HuH7-J cells assessed as inhibition of viral RNA replication after 72 hrs by poliovirus internal ribosomal entry site incorporating luciferase reporter gene assay; type: functional, organism-based, Hepacivirus hominis; conditions: Huh-7, 72 h; method in brief: as §2
Hepatitis C virus [11] = experiment: Antiviral activity against HCV genotype 1b expressing HCV genotype 6a NS5B infected in human HuH7-J cells assessed as inhibition of viral RNA replication after 72 hrs by real-time PCR analysis; type: functional, organism-based, Hepacivirus hominis; conditions: Huh-7, 72 h
Method in brief: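 Surrogate assay using a chimeric gt1b subgenomic replicon carrying the gt6a NS5B polymerase gene. Replicon RNA is quantified by RT-PCR, and EC50 is derived from inhibition of HCV RNA replication.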

Hepatitis C virus [12] = experiment: Antiviral activity against HCV genotype 1b expressing HCV genotype 3a NS5B infected in human HuH7-J cells assessed as inhibition of viral RNA replication after 72 hrs by poliovirus internal ribosomal entry site incorporating luciferase reporter gene assay; type: functional, organism-based, Hepacivirus hominis; conditions: Huh-7, 72 h; method in brief: as §2

Row | Compound | Papp A→B [1] | EC50 (Hepatitis C virus [2]) | logD [3] | solubility thermodynamic at 24 h [4] | solubility thermodynamic at 24 h [5] | further results
1 | O=C(Nc1ccccc1)c1cccc(Oc2ccc3c(c2)c(=O)ncn3Cc2c(F)cc(F)cc2F)c1C(F)(F)F | 8.4 nm/s | 2.5 nM |  |  |  | 
2 | Cc1cc(-c2cccc(Oc3ccc4c(c3)c(=O)ncn4Cc3c(F)cc(F)cc3F)c2C(F)(F)F)cnc1N | 11 nm/s | 6 nM | > 4.7 | < 0.1 µg/mL | 74 µg/mL (≈ 133 µM) | 
3 | Nc1ccc(-c2cccc(Oc3ccc4c(c3)c(=O)ncn4Cc3c(F)cc(F)cc3F)c2C(F)(F)F)cn1 | 41 nm/s | 10 nM | 3.9 | < 0.1 µg/mL | 0.3 µg/mL (≈ 0.553 µM) | 
4 | O=c1ncn(Cc2c(F)cc(F)cc2F)c2ccc(Oc3ccccc3C(F)(F)F)cc12 | 92 nm/s |  |  |  |  | 
5 | O=c1ncn(Cc2c(F)cc(F)cc2F)c2ccc(Oc3cccc(-c4ccc5[nH]ccc5c4)c3C(F)(F)F)cc12 | 105 nm/s | 0.13 nM | 5.1 | < 0.1 µg/mL | < 0.1 µg/mL | EC50 (Hepatitis C virus [6]): 1.1 nM; EC50 (Hepatitis C virus [7]): 0.11 nM; EC50 (Hepatitis C virus [8]): 0.12 nM; EC50 (Hepatitis C virus [9]): 1.3 nM; EC50 (Hepatitis C virus [10]): 15 nM; EC50 (Hepatitis C virus [11]): 11 nM; EC50 (Hepatitis C virus [12]): 80 nM
6 | O=c1ncn(Cc2c(F)cc(F)cc2F)c2ccc(Oc3cccc(-c4ccccc4)c3C(F)(F)F)cc12 |  | 450 nM |  |  |  | 
7 | O=C(Nc1ccccn1)c1cccc(Oc2ccc3c(c2)c(=O)ncn3Cc2c(F)cc(F)cc2F)c1C(F)(F)F | 12 nm/s | 6.8 nM |  |  |  | 
8 | O=c1ncn(Cc2c(F)cc(F)cc2F)c2ccc(Oc3cccc(-c4nc5ncccc5o4)c3C(F)(F)F)cc12 | 30 nm/s | 3.3 nM |  |  |  | 
9 | O=c1ncn(Cc2c(F)cc(F)cc2F)c2ccc(Oc3cccc(-c4ccccn4)c3C(F)(F)F)cc12 |  | 310 nM |  |  |  | 
10 | NC(=O)c1cccc(Oc2ccc3c(c2)c(=O)ncn3Cc2c(F)cc(F)cc2F)c1C(F)(F)F | 19 nm/s | 180 nM |  |  |  | 
11 | O=c1ncn(Cc2c(F)cc(F)cc2F)c2ccc(Oc3ccc(-c4nc5ncccc5o4)cc3)cc12 |  | 490 nM |  |  |  | 
12 | O=C(Nc1cccnc1)c1cccc(Oc2ccc3c(c2)c(=O)ncn3Cc2c(F)cc(F)cc2F)c1C(F)(F)F | 2.6 nm/s | 5.7 nM |  |  |  | 
13 | Cc1ccc(-c2cccc(Oc3ccc4c(c3)c(=O)ncn4Cc3c(F)cc(F)cc3F)c2C(F)(F)F)cn1 |  | 55 nM | 4.2 | < 0.1 µg/mL | 180 µg/mL (≈ 332 µM) | 
14 | O=c1ncn(Cc2c(F)cc(F)cc2F)c2ccc(Oc3ccc(-c4ccc5[nH]ccc5c4)cc3)cc12 | 35 nm/s | 4.6 nM | 4.4 | 0.18 µg/mL (≈ 0.362 µM) | < 0.1 µg/mL | 
15 | O=c1ncn(Cc2c(F)cc(F)cc2F)c2ccc(Oc3cccc(-c4ccc5[nH]cnc5c4)c3C(F)(F)F)cc12 | 4 nm/s | 0.6 nM | 4.7 | < 0.1 µg/mL | < 0.1 µg/mL | 
16 | O=c1ncn(Cc2c(F)cc(F)cc2F)c2ccc(Oc3cccc(-c4ccc5cc[nH]c5c4)c3C(F)(F)F)cc12 |  | 10 nM | 5 | < 0.1 µg/mL | < 0.1 µg/mL | 
